Source: article PMC5412920 (Journal of Clinical Pharmacology, 2016)
Read-outs that look alike come from different tables or passages of the source. Marks after values point to notes of the source that are not given here.

How the values were obtained:
[1] = format: in vivo, human; details: for t1/2: arithmetic mean (SD); for AUC, geometric least-squares mean / Cmax, geometric least-squares mean: fixed-effect ANOVA; for Cmax / MRAUC (metabolite-to-parent AUC ratio) / MRCmax (metabolite-to-parent Cmax ratio) / AUCu / Cmax,u: geometric mean (gCV%); for tmax: median (min-max); for AUCu / Cmax,u: unbound
[2] = Renal impairment study: excretion in urine and blood dialysate; format: in vivo, human
In short: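 Subjects were ESRD patients on haemodialysis or healthy subjects with creatinine clearance >80 mL/min, each given 50 mg orally while fasted. ESRD patients were dosed once after dialysis and, after a washout of ≥7 days, once 1 h before dialysis. Urine was collected predose and in intervals to 72 h. Dialysate spot samples were taken every 30 min, and parameters were derived by the area under the excretion rate curve method. Analysis was by LC-MS/MS.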

[3] = format: in vivo, human; details: for t1/2: arithmetic mean (SD); for tmax: median (min-max)
[4] = Hepatic impairment study: excretion in urine; format: in vivo, human
In short: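 Urine from hepatic-impairment and healthy subjects was collected at −12 to 0 h predose, then 0–6, 6–12, 12–24, 24–36 and 36–48 h, and every 24 h to 120 h after a single oral dose. Dosing followed an overnight fast, with fasting until 4 h postdose. Analytes were measured by LC-MS/MS (positive electrospray, MRM) against carbon-13 internal standards.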

plasma proteins = test: Unbound fraction in plasma; format: in vitro ADME, human; details: healthy subjects; for fu,av: 50 mg, median (min-max)
In short: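 Unbound fraction was measured in human plasma by ultrafiltration after a single oral dose. Ultrafiltrate was analysed by LC-MS/MS in MRM mode with carbon-13 internal standards. Within each subject, the mean percentage unbound from 3 results was applied to all of that subject's samples to give the average fraction unbound (fu,av).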

[5] = NCT02093728 and NCT02046850; cited from earlier work
[6] = ESRD, treatment period 1 (50 mg after dialysis)
[7] = ESRD, treatment period 2 (50 mg 1 h before dialysis)
[8] = healthy subjects, 50 mg, geometric mean (gCV%)
[9] = mild hepatic impairment, 50 mg, geometric mean (gCV%)
[10] = moderate hepatic impairment, 50 mg (N = 6) or 25 mg (N = 2), geometric mean (gCV%)
[11] = moderate hepatic impairment, 50 mg dose only
[12] = moderate hepatic impairment, 50 or 25 mg
[13] = severe hepatic impairment, 20 mg

Cmax, ESRD/Healthy Ratio (90%CI) ([1]; ESRD treatment period 1 vs healthy): 84.48 (61.60, 115.86) %
AUC, ESRD/Healthy Ratio (90%CI) ([1]; ESRD treatment period 1 vs healthy, 50 mg): 91.95 (67.73, 124.83) %
AUC lower when dosed before vs after dialysis ([1]; ESRD, 50 mg): 10%
Cmax lower when dosed before vs after dialysis ([1]; ESRD, 50 mg): 15%
t1/2 [1, 6]: 6.28 (2.87) ^d h
AUC, geometric least-squares mean [1, 6]: 171.0 ng·h/mL
Cmax [1, 6]: 45.1 (40.4) ng/mL
tmax [1, 6]: 1.25 (0.50‐3.00) h
Cmax, geometric least-squares mean ([1]; ESRD, treatment period 1): 45.15 ng/mL
MRAUC (metabolite-to-parent AUC ratio) ([1]; ESRD, treatment period 1): 0.0864 (45.9) ^d
MRCmax (metabolite-to-parent Cmax ratio) ([1]; ESRD, treatment period 1): 0.0623 (42.8)
t1/2 [1, 7]: 5.79 (2.52) ^d h
Cmax [1, 7]: 38.5 (57.7) ng/mL
tmax [1, 7]: 1.50 (1.00‐2.00) h
MRAUC (metabolite-to-parent AUC ratio) ([1]; ESRD, treatment period 2): 0.0930 (48.6) ^d
MRCmax (metabolite-to-parent Cmax ratio) ([1]; ESRD, treatment period 2): 0.0759 (35.9)
t1/2 ([1]; healthy subjects, 50 mg): 5.41 (1.40) h
AUC, geometric least-squares mean ([1]; healthy subjects, 50 mg): 185.9 ng·h/mL
Cmax ([1]; healthy subjects, 50 mg): 53.4 (52.1) ng/mL
tmax ([1]; healthy subjects, 50 mg): 1.50 (1.00‐3.00) h
Cmax, geometric least-squares mean ([1]; healthy subjects): 53.45 ng/mL
MRAUC (metabolite-to-parent AUC ratio) ([1]; healthy subjects): 0.0710 (38.4)
MRCmax (metabolite-to-parent Cmax ratio) ([1]; healthy subjects): 0.0619 (32.9)
AUCu [1, 6]: 2.10 (19.2) ^e ng·h/mL
Cmax,u [1, 6]: 0.561 (14.8) ^e ng/mL
AUCu ([1]; healthy subjects, 50 mg): 1.72 (14.4) ^e ng·h/mL
Cmax,u ([1]; healthy subjects, 50 mg): 0.619 (8.5) ^e ng/mL
dose excreted in dialysate ([2]; ESRD, dosed 1 h before dialysis): 0.089%
fraction excreted in urine ([2]; healthy subjects, 50 mg): 0.73%
AUC(0–t)/dose, geometric least-squares mean ([3]; healthy subjects, 50 mg): 4.841 ng·h/mL/mg
Cmax/dose, geometric least-squares mean ([3]; healthy subjects, 50 mg): 1.809 ng/mL/mg
t1/2 ([3]; healthy subjects, 50 mg): 9.24 (3.33) h
AUC(0–t)/dose [3, 8]: 4.84 (43.4) ng·h/mL/mg
Cmax/dose [3, 8]: 1.81 (57.0) ng/mL/mg
tmax ([3]; healthy subjects, 50 mg): 1.00 (1.00‐2.00) h
AUC(0-t)/dose lower than in healthy subjects ([3]; mild hepatic impairment): 49%
Cmax/dose lower than in healthy subjects ([3]; mild hepatic impairment): 56%
AUC(0–t)/dose, geometric least-squares mean ([3]; mild hepatic impairment, 50 mg): 2.445 ng·h/mL/mg
Cmax/dose, geometric least-squares mean ([3]; mild hepatic impairment, 50 mg): 0.8041 ng/mL/mg
t1/2 ([3]; mild hepatic impairment, 50 mg): 5.18 (1.51) ^f h
AUC(0–t)/dose [3, 9]: 2.45 (41.1) ng·h/mL/mg
Cmax/dose [3, 9]: 0.804 (57.7) ng/mL/mg
tmax ([3]; mild hepatic impairment, 50 mg): 1.50 (1.00‐4.00) h
AUC(0–t)/dose, Hepatic impairment/healthy ratio (90%CI) ([3]; mild vs healthy): 50.51 (28.28, 90.19) %
Cmax/dose, Hepatic impairment/healthy ratio (90%CI) ([3]; mild vs healthy): 44.44 (25.70, 76.85) %
AUC(0-t)/dose lower than in healthy subjects ([3]; moderate hepatic impairment): 62%
Cmax/dose lower than in healthy subjects ([3]; moderate hepatic impairment): 70%
AUC(0–t)/dose [3, 10]: 1.83 (129.6) ng·h/mL/mg
Cmax/dose [3, 10]: 0.548 (102.8) ng/mL/mg
t1/2 [3, 11]: 7.72 (2.92) ^i h
tmax [3, 11]: 1.25 (1.00‐1.50) ^f h
AUC(0–t)/dose, geometric least-squares mean [3, 12]: 1.826 ng·h/mL/mg
Cmax/dose, geometric least-squares mean [3, 12]: 0.5485 ng/mL/mg
AUC(0–t)/dose, Hepatic impairment/healthy ratio (90%CI) ([3]; moderate vs healthy): 37.72 (21.12, 67.37) %
Cmax/dose, Hepatic impairment/healthy ratio (90%CI) ([3]; moderate vs healthy): 30.31 (17.53, 52.42) %
MRCmax (metabolite-to-parent Cmax ratio) ([3]; severe hepatic impairment, 20 mg (N = 3), geometric mean (gCV%)): 0.00778 (29.2) ^h
Cmax/dose ([3]; severe hepatic impairment, 20 mg, geometric mean (gCV%)): 0.173 (44.3) ng/mL/mg
tmax [3, 13]: 2.00 (1.50‐2.00) ^h
dose excreted in urine ([4]; healthy subjects, 50 mg): 0.78%
dose excreted in urine ([4]; mild hepatic impairment, 50 mg): 0.64%
dose excreted in urine ([4]; moderate hepatic impairment): 0.20%
dose excreted in urine [4, 13]: 0.09%
median unbound fraction (plasma proteins; in both studies): ~0.6%
fu,av (plasma proteins; hepatic impairment study): 0.61 (0.54‐0.70) ^j %
fu,av (plasma proteins; renal impairment study): 0.688 (0.659‐0.712) ^e %
Compound: O=C(NOCCO)c1cc2nc[nH]c2c(F)c1Nc1ccc(Br)cc1Cl [N‐desmethyl selumetinib]
AUC and Cmax as percentage of the parent compound [5]: ~7%
